Assay results published in ChEMBL document CHEMBL2046280, “Discovery of the novel potent and selective FLT3 inhibitor 1-{5-[7-(3- morpholinopropoxy)quinazolin-4-ylthio]-[1,3,4]thiadiazol-2-yl}-3-p-tolylurea and its anti-acute myeloid leukemia (AML) activities in vitro and in vivo” (J Med Chem, 2012).
The source made the active and inactive calls. No cut-off for these calls is given here.

Key:
MV4-11 [1] = experiment: Antitumor activity against human MV4-11 cells xenografted in NOD-SCID mouse assessed as tumor growth regression at 100 mg/kg, ip once daily for 21 days measured every 3 days; type: functional, organism-based; parameters: dose 100 mg/kg
Procedure, shortened: (§1)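 Female NOD-SCID mice, 6−7 weeks old, received 100 μL of MV4-11 cells (1 × 10⁸/mL in serum-free medium) s.c. in the hind flank. At 300−500 mm³ tumours, mice were randomized (6 per group). Drug was dissolved in 25% (v/v) PEG400 plus 5% DMSO and given ip once daily at 5 mL/kg. Calipers every 3 days; volume = a × b²/2.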

HeLa = experiment: Cytotoxicity against human HeLa cells after 72 hrs by MTT assay
PC-3 = experiment: Cytotoxicity against human PC3 cells after 72 hrs by MTT assay; conditions: PC-3, 72 h
MV4-11 [2] = experiment: Downregulation of STAT5 protein expression in human MV4-11 cells at 10 to 300 nM after 5 hrs by Western blot analysis; type: functional, cell-based
SH-SY5Y = experiment: Cytotoxicity against human SH-SY5Y cells after 72 hrs by MTT assay
Aurora kinase A = Aurora kinase A (Homo sapiens, UniProt O14965); experiment: Inhibition of human Aurora A
[3] = target: Platelet-derived growth factor receptor alpha (Homo sapiens, UniProt P16234); experiment: Inhibition of human PDGFRalpha
SW480 = experiment: Cytotoxicity against human SW480 cells after 72 hrs by MTT assay; conditions: SW480, 72 h
DU-145 = experiment: Cytotoxicity against human DU145 cells after 72 hrs by MTT assay; conditions: DU-145, 72 h
[4] = target: RAF proto-oncogene serine/threonine-protein kinase (Homo sapiens, UniProt P04049); experiment: Inhibition of human c-Raf
SK-OV-3 = experiment: Cytotoxicity against human SKOV3 cells after 72 hrs by MTT assay; conditions: SK-OV-3, 72 h
KARPAS-299 = experiment: Cytotoxicity against human KARPAS299 cells after 72 hrs by MTT assay; conditions: KARPAS-299, 72 h
[5] = Cytotoxicity against human HCC827 cells after 72 hrs by MTT assay; conditions: HCC827, 72 h
[6] = target: Macrophage colony-stimulating factor 1 receptor (Homo sapiens, UniProt P07333); experiment: Inhibition of human FMS
HCT-116 = experiment: Cytotoxicity against FLT3-independent human HCT116 cells after 72 hrs by MTT assay; type: functional, cell-based; conditions: HCT-116, 72 h
Procedure, shortened: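 Adherent lines at 2−5 × 10³ cells/well were allowed to settle 24 h, then the medium was replaced with serial inhibitor dilutions for 72 h. MTT was added for 2−4 h, followed by dissolution in 100% DMSO. OD read at 570 nm. Viability relative to 0.1% DMSO controls; triplicate. Grown in RPMI 1640 or DMEM with 10% FBS, 5% CO₂, 37 °C.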

[7] = target: Vascular endothelial growth factor receptor 3 (Homo sapiens, UniProt P35916); experiment: Inhibition of human FLT4
Ramos = experiment: Cytotoxicity against human Ramos cells after 72 hrs by MTT assay
MV4-11 [8] = experiment: Antitumor activity against human MV4-11 cells xenografted in NOD-SCID mouse assessed as tumor regression at 20 mg/kg, ip administered qd for 21 days measured after 2 to 3 days of last dose by hematoxylin staining; type: functional, organism-based; parameters: dose 20 mg/kg
Procedure, shortened: (§2)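 NOD-SCID mice bearing MV4-11 tumours received 20 mg/kg/d ip and were sacrificed at set times after dosing. Tumours were formalin-fixed and paraffin-embedded, and 4−8 μm sections were cut. Proliferation by Ki67 immunostaining, apoptosis by TUNEL staining, tissue by hematoxylin staining; light-microscope imaging.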

[9] = target: Platelet-derived growth factor receptor beta (Homo sapiens, UniProt P09619); experiment: Inhibition of human PDGFRbeta
Mus musculus = experiment: Toxicity in NOD-SCID mouse bearing human MV4-11 cells assessed as signs of toxicity at 20 to 100 mg/kg, ip administered qd for 21 days; type: organism-based; parameters: dose 20-100 mg/kg, route intraperitoneal; conditions: in vivo, 504 h
Procedure, shortened: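 Female NOD-SCID mice (6−7 weeks old) received s.c. hind-flank injections of MV4-11 cells (100 μL of a 1 × 10⁸/mL suspension in serum-free medium). At 300−500 mm³, the mice were randomized into 4 groups of 6. They were dosed ip once daily for 21 days with 20, 40 or 100 mg/kg/d or vehicle (25% PEG400 plus 5% DMSO, 5 mL/kg). Body weight and signs of toxicity were followed throughout.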

BT-474 = experiment: Cytotoxicity against human BT474 cells after 72 hrs by MTT assay; conditions: BT-474, 72 h
LoVo = experiment: Cytotoxicity against human LoVo cells after 72 hrs by MTT assay
MV4-11 [10] = experiment: Antitumor activity against human MV4-11 cells xenografted in NOD-SCID mouse assessed as tumor growth inhibition at 20 mg/kg, ip once daily for 21 days measured every 3 days; type: functional; conditions: MV4-11, ip, route intraperitoneal, read-out: GI; procedure, shortened: as §1
[11] = target: Vascular endothelial growth factor receptor 2 (Homo sapiens, UniProt P35968); experiment: Inhibition of human KDR
A549 = experiment: Cytotoxicity against human A549 cells after 72 hrs by MTT assay; conditions: A549, 72 h
PC-9 = experiment: Cytotoxicity against human PC9 cells after 72 hrs by MTT assay; conditions: PC-9, 72 h
MV4-11 [12] = experiment: Downregulation of Erk1/2 protein expression in human MV4-11 cells at 10 to 300 nM after 5 hrs by Western blot analysis; type: functional, cell-based
[13] = Cytotoxicity against human SK cells after 72 hrs by MTT assay
K562 = experiment: Cytotoxicity against human K562 cells after 72 hrs by MTT assay; conditions: K562, 72 h
[14] = target: Mast/stem cell growth factor receptor Kit (Homo sapiens, UniProt P10721); experiment: Inhibition of human c-kit
[15] = target: Hepatocyte growth factor receptor (Homo sapiens, UniProt P08581); experiment: Inhibition of human Met
MV4-11 [16] = experiment: Antitumor activity against human MV4-11 cells xenografted in NOD-SCID mouse assessed as tumor mitotic index at 20 mg/kg, ip administered qd for 21 days measured after 2 to 3 days of last dose by Ki67 staining-based immunohistochemical analysis; type: functional, organism-based; parameters: dose 20 mg/kg; procedure, shortened: as §2
[17] = Cytotoxicity against human H820 cells after 72 hrs by MTT assay; conditions: NCI-H820, 72 h
[18] = target: Tyrosine-protein kinase Lck (Homo sapiens, UniProt P06239); experiment: Inhibition of human Lck
Chain of Tyrosine-protein kinase Lck (P06239 whole entry): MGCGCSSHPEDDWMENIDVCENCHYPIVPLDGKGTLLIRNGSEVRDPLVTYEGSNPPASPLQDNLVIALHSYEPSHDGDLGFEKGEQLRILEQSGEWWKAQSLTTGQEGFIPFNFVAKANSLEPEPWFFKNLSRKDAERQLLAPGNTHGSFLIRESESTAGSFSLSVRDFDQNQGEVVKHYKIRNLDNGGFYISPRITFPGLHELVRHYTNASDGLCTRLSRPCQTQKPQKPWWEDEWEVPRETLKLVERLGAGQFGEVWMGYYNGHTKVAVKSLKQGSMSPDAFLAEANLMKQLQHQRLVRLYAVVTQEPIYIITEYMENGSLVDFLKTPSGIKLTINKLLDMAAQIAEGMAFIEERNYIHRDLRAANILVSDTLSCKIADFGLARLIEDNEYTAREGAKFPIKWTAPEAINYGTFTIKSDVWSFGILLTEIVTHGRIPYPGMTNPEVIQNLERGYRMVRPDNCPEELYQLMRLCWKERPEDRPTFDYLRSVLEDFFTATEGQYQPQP

Chain of Platelet-derived growth factor receptor beta (P09619 whole entry): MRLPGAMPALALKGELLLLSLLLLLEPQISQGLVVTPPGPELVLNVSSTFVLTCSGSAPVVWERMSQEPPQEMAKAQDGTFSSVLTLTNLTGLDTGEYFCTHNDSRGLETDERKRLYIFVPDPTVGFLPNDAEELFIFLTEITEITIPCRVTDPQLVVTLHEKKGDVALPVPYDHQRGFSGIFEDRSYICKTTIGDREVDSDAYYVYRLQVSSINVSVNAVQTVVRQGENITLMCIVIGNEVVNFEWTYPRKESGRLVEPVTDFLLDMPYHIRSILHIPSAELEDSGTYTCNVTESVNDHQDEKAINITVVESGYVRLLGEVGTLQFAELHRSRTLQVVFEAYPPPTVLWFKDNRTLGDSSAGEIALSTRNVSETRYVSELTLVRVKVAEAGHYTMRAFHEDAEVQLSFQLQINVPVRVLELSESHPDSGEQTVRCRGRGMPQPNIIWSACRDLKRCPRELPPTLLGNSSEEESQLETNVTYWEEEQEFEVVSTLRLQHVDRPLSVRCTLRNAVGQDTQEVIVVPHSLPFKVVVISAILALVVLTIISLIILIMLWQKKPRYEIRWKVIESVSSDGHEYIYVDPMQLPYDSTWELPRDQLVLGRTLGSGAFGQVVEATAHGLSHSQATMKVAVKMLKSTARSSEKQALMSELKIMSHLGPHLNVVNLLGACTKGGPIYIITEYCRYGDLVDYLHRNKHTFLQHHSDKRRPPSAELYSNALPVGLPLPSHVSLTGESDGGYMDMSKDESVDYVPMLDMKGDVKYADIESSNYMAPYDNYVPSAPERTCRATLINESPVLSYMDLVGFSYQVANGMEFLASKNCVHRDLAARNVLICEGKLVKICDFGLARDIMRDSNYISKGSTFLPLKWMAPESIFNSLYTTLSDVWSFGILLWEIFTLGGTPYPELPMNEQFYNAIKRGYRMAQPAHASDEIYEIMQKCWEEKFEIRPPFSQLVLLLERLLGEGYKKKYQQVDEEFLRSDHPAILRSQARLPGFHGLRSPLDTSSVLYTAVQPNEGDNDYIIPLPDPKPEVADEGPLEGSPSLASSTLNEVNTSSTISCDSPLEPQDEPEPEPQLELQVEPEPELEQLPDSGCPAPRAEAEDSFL
Chain of Platelet-derived growth factor receptor alpha (P16234 whole entry): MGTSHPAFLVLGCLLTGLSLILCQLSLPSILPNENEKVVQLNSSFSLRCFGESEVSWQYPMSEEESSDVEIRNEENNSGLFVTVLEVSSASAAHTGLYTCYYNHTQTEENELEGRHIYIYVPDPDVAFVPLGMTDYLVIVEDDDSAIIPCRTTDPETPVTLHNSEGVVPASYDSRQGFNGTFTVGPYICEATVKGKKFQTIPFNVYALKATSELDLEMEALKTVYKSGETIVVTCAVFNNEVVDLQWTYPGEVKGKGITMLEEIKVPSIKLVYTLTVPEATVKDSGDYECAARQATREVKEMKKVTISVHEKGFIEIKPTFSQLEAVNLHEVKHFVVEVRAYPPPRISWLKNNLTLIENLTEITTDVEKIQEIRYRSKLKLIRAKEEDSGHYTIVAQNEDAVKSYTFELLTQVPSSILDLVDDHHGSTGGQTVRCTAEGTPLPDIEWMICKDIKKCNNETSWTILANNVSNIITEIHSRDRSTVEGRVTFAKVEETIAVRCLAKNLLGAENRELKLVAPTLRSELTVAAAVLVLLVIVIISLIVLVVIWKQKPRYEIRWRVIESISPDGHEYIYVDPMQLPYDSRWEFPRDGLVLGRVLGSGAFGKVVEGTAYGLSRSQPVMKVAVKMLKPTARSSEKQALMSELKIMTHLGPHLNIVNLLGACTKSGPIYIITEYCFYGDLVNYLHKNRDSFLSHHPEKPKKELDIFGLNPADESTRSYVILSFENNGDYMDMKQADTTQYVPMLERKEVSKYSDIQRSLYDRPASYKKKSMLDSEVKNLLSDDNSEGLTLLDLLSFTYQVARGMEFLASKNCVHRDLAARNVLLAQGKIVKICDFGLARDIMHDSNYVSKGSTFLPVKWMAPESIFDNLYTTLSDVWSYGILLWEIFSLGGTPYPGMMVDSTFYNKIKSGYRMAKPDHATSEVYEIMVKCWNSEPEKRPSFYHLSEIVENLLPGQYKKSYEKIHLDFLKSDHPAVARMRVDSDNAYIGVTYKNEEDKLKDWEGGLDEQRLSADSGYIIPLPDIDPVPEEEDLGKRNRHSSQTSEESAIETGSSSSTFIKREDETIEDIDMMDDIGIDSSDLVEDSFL
Chain of RAF proto-oncogene serine/threonine-protein kinase (P04049 whole entry): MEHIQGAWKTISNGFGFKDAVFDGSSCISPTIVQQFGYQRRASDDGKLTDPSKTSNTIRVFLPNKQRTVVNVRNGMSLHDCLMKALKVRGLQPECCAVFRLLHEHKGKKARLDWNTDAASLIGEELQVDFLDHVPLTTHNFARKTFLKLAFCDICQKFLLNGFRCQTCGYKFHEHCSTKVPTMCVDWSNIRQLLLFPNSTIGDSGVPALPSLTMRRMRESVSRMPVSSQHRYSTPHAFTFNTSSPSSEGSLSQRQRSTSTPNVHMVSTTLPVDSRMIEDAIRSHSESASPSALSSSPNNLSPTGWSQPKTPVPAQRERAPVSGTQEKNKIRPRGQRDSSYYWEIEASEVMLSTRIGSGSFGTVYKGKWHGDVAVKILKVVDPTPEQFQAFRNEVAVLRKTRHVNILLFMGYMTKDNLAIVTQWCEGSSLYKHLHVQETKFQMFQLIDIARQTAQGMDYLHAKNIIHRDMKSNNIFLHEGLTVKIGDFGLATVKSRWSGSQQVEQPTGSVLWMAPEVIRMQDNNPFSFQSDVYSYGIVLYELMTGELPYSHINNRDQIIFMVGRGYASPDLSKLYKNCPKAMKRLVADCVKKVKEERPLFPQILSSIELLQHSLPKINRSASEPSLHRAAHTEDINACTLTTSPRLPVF
Chain of Aurora kinase A (O14965 whole entry): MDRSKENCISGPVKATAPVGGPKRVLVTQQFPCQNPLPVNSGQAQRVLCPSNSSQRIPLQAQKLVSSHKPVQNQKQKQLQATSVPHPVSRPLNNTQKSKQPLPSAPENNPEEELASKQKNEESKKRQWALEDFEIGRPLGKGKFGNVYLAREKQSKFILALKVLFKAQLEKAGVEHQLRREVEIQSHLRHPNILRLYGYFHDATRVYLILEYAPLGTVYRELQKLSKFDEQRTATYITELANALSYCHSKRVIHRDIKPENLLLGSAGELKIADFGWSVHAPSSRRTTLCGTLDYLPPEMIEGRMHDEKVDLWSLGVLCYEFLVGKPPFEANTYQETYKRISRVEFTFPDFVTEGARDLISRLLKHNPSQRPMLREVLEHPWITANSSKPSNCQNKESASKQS
Chain of Macrophage colony-stimulating factor 1 receptor (P07333 whole entry): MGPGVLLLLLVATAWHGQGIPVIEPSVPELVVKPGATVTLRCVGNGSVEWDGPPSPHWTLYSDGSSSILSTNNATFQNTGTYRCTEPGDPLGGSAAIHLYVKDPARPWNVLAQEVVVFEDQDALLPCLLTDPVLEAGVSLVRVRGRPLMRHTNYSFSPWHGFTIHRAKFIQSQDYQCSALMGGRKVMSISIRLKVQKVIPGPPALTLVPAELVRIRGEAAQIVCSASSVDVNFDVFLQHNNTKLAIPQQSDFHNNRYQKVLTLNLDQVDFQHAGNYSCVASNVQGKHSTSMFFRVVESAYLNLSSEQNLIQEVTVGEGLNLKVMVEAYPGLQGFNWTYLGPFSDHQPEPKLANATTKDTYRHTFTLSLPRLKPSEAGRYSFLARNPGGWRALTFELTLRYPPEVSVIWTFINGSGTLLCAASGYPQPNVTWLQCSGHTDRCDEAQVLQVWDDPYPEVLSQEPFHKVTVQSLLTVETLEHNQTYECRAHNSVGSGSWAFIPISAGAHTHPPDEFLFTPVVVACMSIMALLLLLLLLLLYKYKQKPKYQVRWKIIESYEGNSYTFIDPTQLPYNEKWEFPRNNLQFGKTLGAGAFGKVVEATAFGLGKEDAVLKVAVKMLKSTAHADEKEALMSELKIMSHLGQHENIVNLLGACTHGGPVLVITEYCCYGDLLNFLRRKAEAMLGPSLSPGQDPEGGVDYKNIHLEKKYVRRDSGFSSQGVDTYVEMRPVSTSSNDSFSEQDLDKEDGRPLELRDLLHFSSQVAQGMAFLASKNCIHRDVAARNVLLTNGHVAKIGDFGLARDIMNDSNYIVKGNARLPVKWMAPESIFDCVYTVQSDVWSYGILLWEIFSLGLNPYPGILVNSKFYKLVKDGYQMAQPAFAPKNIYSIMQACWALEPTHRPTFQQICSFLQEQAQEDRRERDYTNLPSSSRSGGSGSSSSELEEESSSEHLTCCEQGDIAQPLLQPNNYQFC

Cc1ccc(NC(=O)Nc2nnc(Sc3ncnc4cc(OCCCN5CCOCC5)ccc34)s2)cc1
Activity (MV4-11 [1]): Active | IC50 (HeLa): > 20 µM | IC50 (PC-3): 15.7 µM | Activity (MV4-11 [2]): inactive | IC50 (SH-SY5Y): > 20 µM | IC50 (Aurora kinase A): 1.5 µM | IC50 [3]: > 10 µM | IC50 (SW480): 11.2 µM | IC50 (DU-145): 18.6 µM | IC50 [4]: > 10 µM | IC50 (SK-OV-3): > 20 µM | IC50 (KARPAS-299): > 20 µM | IC50 [5]: 12.5 µM | IC50 [6]: 2.8 µM | IC50 (HCT-116): > 10 µM | IC50 [7]: 3.7 µM | IC50 (Ramos): 6.25 µM | Activity (MV4-11 [8]): Active | IC50 [9]: > 10 µM | Activity (Mus musculus): Non-toxic | IC50 (BT-474): > 20 µM | IC50 (LoVo): > 20 µM | inhibition in vivo at 20 mg/kg (MV4-11 [10]): 66% | IC50 [11]: > 10 µM | IC50 (A549): > 20 µM | IC50 (PC-9): 3.72 µM | Activity (MV4-11 [12]): inactive | IC50 [13]: > 20 µM | IC50 (K562): 12.7 µM | IC50 [14]: 6.8 µM | IC50 [15]: > 10 µM | Activity (MV4-11 [16]): Active | IC50 [17]: > 20 µM | IC50 [18]: > 10 µM
